Published values collected from several papers.
Compare with care: the assays were run in different laboratories.
CASP8: Caspase-8 (CASP8, Homo sapiens, UniProt Q14790)
ABHD6: Monoacylglycerol lipase ABHD6 (ABHD6, Homo sapiens, UniProt Q9BV23)
HTR5A: 5-hydroxytryptamine receptor 5A (HTR5A, Homo sapiens, UniProt P47898)

With CCOC(=O)c1ccc(OC(=O)CCCCCNC(=N)N)cc1 the inhibition was 1% (CASP8; enzyme activity, inhibitor; 10 µM).
Cc1ccccc1N(C)C(=O)Oc1nsnc1N1CCCCC1 has an inhibition of 17% (ABHD6; enzyme activity, inhibitor, fluorescence; 1 µM, lysate).
COCc1c(-c2cc3cc(C)cc(OC)c3s2)c2c(N)ncnn2c1CN1CCNC(=O)C1 has an inhibition of 89% (Mitogen-activated protein kinase kinase kinase 19 (MAP3K19, Homo sapiens, UniProt Q56UN5); cell-free assay, competition with immobilised ligand; 1 µM).
The inhibition of C#Cc1n[nH]c2c(-c3cn([C@@H](C)c4ccccn4)c(=O)[nH]c3=O)cc(F)cc12 is reported as 3.8% (RAC-beta serine/threonine-protein kinase (AKT2, Homo sapiens, UniProt P31751); enzyme activity, inhibitor; 0.1 µM).
With COc1ccccc1N(C)C(=O)Oc1nsnc1N1CCCCC1 the inhibition was 11% (ABHD6; enzyme activity, inhibitor, fluorescence; 1 µM, lysate).
CN(C)C(=O)COC(=O)Cc1ccc(OC(=O)c2ccc(NC(=N)N)cc2)cc1 has an inhibition of 0% (CASP8; enzyme activity, inhibitor; 10 µM).
For C[C@H](C(=O)N[C@H]1COc2ccccc2[C@@H]1S(C)(=O)=O)c1ccc(F)cc1, the inhibition was 10% (D(4) dopamine receptor (DRD4, Homo sapiens, UniProt P21917, del265-296); cell-free assay; 10 µM).
Cn1cc(-c2cc(F)cc(N3CCn4c(cc5c4CCCC5)C3=O)c2CO)cc(Nc2ccc(N3CCN(C4COC4)CC3)cn2)c1=O has an inhibition of -1% (Beta-adrenergic receptor kinase 1 (GRK2, Homo sapiens, UniProt P25098); enzyme activity, inhibitor; 0.1 µM).
For CCN(CC)CCCC[C@H](NC(=O)[C@H](CC(C)C)NC(=O)[C@H](C)NC(=O)[C@H](Cc1ccccc1)NC(=O)c1ccc(C(C)(C)C)cc1)C(=O)N[C@@H](CO)C(=O)OC, the inhibition was 7% (HTR5A; ligand displacement, radioligand; 10 µM).
CN(CCN1CCC(OC(=O)Nc2ccccc2-c2ccccc2)CC1)C(=O)c1ccc(CN2CCC(C(N)=O)CC2)cc1 has an inhibition of 22% (Histamine H2 receptor (Cavia porcellus, UniProt P47747); ligand displacement, radioligand; 1 µM).
For Cn1cc(-c2cccc(N3CCc4c(sc5c4CC(C)(C)C5)C3=O)c2CO)cc(Nc2ccncn2)c1=O, the inhibition was -7% (Mast/stem cell growth factor receptor Kit (KIT, Homo sapiens, UniProt P10721, V654A); enzyme activity, inhibitor; 1 µM).
For O=C1N=C(N2CCCCN2)S/C1=C\c1ccc(F)cc1O, the inhibition was < 10% (HTR5A; ligand displacement, radioligand; 10 µM).
The inhibition of N=C(N)c1ccc2cc(OC(=O)c3ccc(N=C(N)N)cc3)ccc2c1 is reported as 0% (CASP8; enzyme activity, inhibitor; 10 µM).
